Converted amounts (≈) assume the structure as drawn.
How the values were obtained:
Curvularia lunata [1] = assay: Antifungal activity against Cochliobolus lunatus delta bph at 5 mM assessed as initial growth inhibition time; format: functional
In short: (§1)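 Δbph deletion strain of C. lunatus (bph gene replaced by hph, hygromycin-selected) on agar with 5 mM test compound, in triplicate. Plates centrally inoculated with 7 mm mycelial disks from a 48 h culture. Radial growth rate (mm/h) measured; initial growth inhibition time (h) taken as the intercept of the extrapolated linear growth phase at 7 mm.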

Curvularia lunata [2] = assay: Antifungal activity against Cochliobolus lunatus at 5 mM assessed as initial growth inhibition time; format: functional
In short: (§2)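 C. lunatus m118 on agar plates in triplicate, each inhibitor at 5 mM alone or at 5 mM combined with 0.1 mM benzoic acid. Plates centrally inoculated with 7 mm mycelial disks taken from a 48 h solid culture. Radial growth rate (mm/h) from colony diameter over time. Initial growth inhibition time (h) is the time-axis intercept of the linear growth phase extrapolated to 7 mm diameter.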

Curvularia lunata [3] = assay: Antifungal activity against Cochliobolus lunatus at 5 mM assessed as radial growth rate; format: functional; in short: as §2
Curvularia lunata [4] = assay: Antifungal activity against Cochliobolus lunatus at 0.1 mM assessed as initial growth inhibition time; format: functional; in short: as §2
Curvularia lunata [5] = assay: Antifungal activity against Cochliobolus lunatus at 0.1 mM assessed as radial growth rate; format: functional; in short: as §2
Curvularia lunata [6] = assay: Antifungal activity against Cochliobolus lunatus delta bph at 5 mM assessed as radial growth rate; format: functional; in short: as §1
Curvularia lunata [7] = assay: Antifungal activity against Cochliobolus lunatus; format: functional
In short: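 C. lunatus m118 (wild type). MIC, the lowest concentration preventing visible growth after overnight incubation, determined by the Radford method.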

[8] = Inhibition of Cochliobolus lunatus CYP53A15 expressed in Escherichia coli; design: species or system Curvularia lunata
In short: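 His-tagged CYP53A15 from E. coli C43(DE3), Ni-NTA purified, reconstituted with rabbit liver NADPH-P450 reductase and DLPC in pH 7.4 phosphate. Reaction started with 1 mM NADPH and benzoate. para-Hydroxybenzoate formation quantified by HPLC of quenched reactions over time. Enzyme at 5 µM, inhibitors at 300 and 600 µM. Kinetic constants from simultaneous progress-curve analysis.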

Row | Structure (SMILES) | Activity (Curvularia lunata [1]) [h] | Activity (Curvularia lunata [2]) [h] | Activity (Curvularia lunata [3]) [millimeter/hr] | Activity (Curvularia lunata [4]) [h] | Activity (Curvularia lunata [5]) [millimeter/hr] | Activity (Curvularia lunata [6]) [millimeter/hr] | MIC (Curvularia lunata [7]) [mM] | Ki [8] [µM]
1 | O=C(O)c1ccccc1 [BENZOIC ACID] | >1800 | 56 | 0.22 | 12 | 0.55 | 0 | 5 (≈ 611 µg/mL) | 
2 | C=CCc1ccc(O)c(OC)c1 [EUGENOL] |  | 20 | 0.57 |  |  |  |  | 26.2
3 | C/C=C\c1ccc(O)c(OC)c1 [ISOEUGENOL] | >1800 | 56 | 0.29 |  |  | 0 |  | 14.2
4 | Cc1ccc(C(C)C)c(O)c1 [THYMOL] |  |  |  |  |  |  |  | 8.2
5 | COc1cc(C=O)ccc1O [VANILLIN] |  | 12 | 0.55 |  |  |  |  | 29.7
